Activity and Expression data for five compounds are collected here from ChEMBL document CHEMBL1124730, “Acid-stable 2'-fluoro purine dideoxynucleosides as active agents against HIV” (1990).

For assay [1], the system named is Human immunodeficiency virus 1. Description: Ability to protect CD4+ ATH8 cells from cytopathogenic effects of HIV-1; Inactive. Particulars: ATH-8. The class given is functional, organism-based.
The subject of assay [2] is H9. Description: Percentage of gag protein expression using H9 cells at 100 uM on 12th day. The class given is functional, Homo sapiens. In a few lines:
(§1)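 H9 cells (105) were infected with HIV-1 (500 virus particles per cell) and cultured without or with drug at the stated concentration. On days 7, 10 and 12, the percentage of cells expressing HIV-1 p24 gag protein was scored by indirect immunofluorescence with murine monoclonal antibody M26.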

Assay [3] concerns H9. Description: Percentage of gag protein expression using H9 cells at 50 uM on 7th day. Type of assay: functional, Homo sapiens. The method in brief: as §1
The subject of assay [4] is H9. Description: Percentage of gag protein expression using H9 cells at 20 uM on 10th day. Type of assay: functional, Homo sapiens. The method in brief: as §1
For assay [5], the system named is H9. Description: Percentage of gag protein expression using H9 cells at 0 uM on 7th day. The class given is functional, Homo sapiens. In a few lines: as §1
Assay [6] concerns H9. Description: Percentage of gag protein expression using H9 cells at 50 uM on 10th day. The class given is functional, Homo sapiens. In a few lines: as §1
Assay [7] has as its system H9. Description: Percentage of gag protein expression using H9 cells at 5 uM on 7th day. The class given is functional, Homo sapiens. The method in brief: as §1
Assay [8] concerns H9. Description: Percentage of gag protein expression using H9 cells at 200 uM on 7th day. The class given is functional, Homo sapiens. The method in brief:
as §1

The subject of assay [9] is Human immunodeficiency virus 1. As to the kind of experiment: Ability to protect CD4+ ATH8 cells from cytopathogenic effect of HIV-1; Active. Particulars: ATH-8. The class given is functional, organism-based. In general terms: Damage to the host cells serves as the signal in cytopathic effect assays.
The test system of assay [10] is H9. As to the kind of experiment: Percentage of gag protein expression using H9 cells at 200 uM on 10th day. Type of assay: functional, Homo sapiens. In a few lines: as §1
Assay [11] relates to H9. As to the kind of experiment: Percentage of gag protein expression using H9 cells at 5 uM on 10th day. Type of assay: functional, Homo sapiens. The method in brief:
as §1

The subject of assay [12] is H9. Description: Percentage of gag protein expression using H9 cells at 20 uM on 7th day. Type of assay: functional, Homo sapiens. The method in brief: as §1
Assay [13] concerns H9. As to the kind of experiment: Percentage of gag protein expression using H9 cells at 50 uM on 12th day. Type of assay: functional, Homo sapiens. In a few lines: as §1
Assay [14] relates to H9. As to the kind of experiment: Percentage of gag protein expression using H9 cells at 5 uM on 12th day. The class given is functional, Homo sapiens. In a few lines:
as §1

The subject of assay [15] is H9. As to the kind of experiment: Percentage of gag protein expression using H9 cells at 100 uM on 7th day. Type of assay: functional, Homo sapiens. The method in brief:
as §1

Assay [16] has as its system H9 (Homo sapiens). Description: Percentage of gag protein expression using H9 cells at 0 uM on 12th day.
Assay [17] has as its system H9. Description: Percentage of gag protein expression using H9 cells at 200 uM on 12th day. The class given is functional, Homo sapiens. In a few lines:
as §1

Assay [18] deals with H9. Description: Percentage of gag protein expression using H9 cells at 20 uM on 12th day. Type of assay: functional, Homo sapiens. In a few lines: as §1
Assay [19] deals with H9 (Homo sapiens). As to the kind of experiment: Percentage of gag protein expression using H9 cells at 0 uM on 10th day.
Assay [20] relates to H9. Description: Percentage of gag protein expression using H9 cells at 100 uM on 10th day. Type of assay: functional, Homo sapiens. In a few lines:
as §1

Assay [21] deals with Human immunodeficiency virus 1. Description: Ability to protect CD4+ ATH8 cells from cytopathogenic effects of HIV-1; No effect. Type of assay: functional, organism-based. Particulars: ATH-8.

Calls of active or inactive are those of the source. The rule behind the calls is not given here.

Regarding `Nc1ncnc2c1ncn2[C@@H]1O[C@H](CO)C[C@H]1F`, in [1], the result was inactive.
Turning to `OCC1CC(F)C(n2cnc3c(O)ncnc32)O1` (stereo unspecified), the Expression in assay [2] is reported as 53%; in assay [3], 23%; in assay [4], 52%; in assay [5] it was 76%; in assay [6], 24%; in assay [7] it was 54%. The Expression in assay [8] is recorded as 7%; in assay [10], 10%; in [11] it was 82%; in assay [12] it was 58%; in assay [13], 57%; in assay [14] it was 61%. In addition, the Expression worked out at 34% in assay [15]; 74% in assay [16]; 60% in assay [17]; 61% in assay [18]; 71% in assay [19]; 12% in [20]. The result in assay [9] was Active.
In the case of `Nc1ncnc2c1ncn2[C@@H]1O[C@H](CO)C[C@@H]1F` [LODENOSINE], the Expression in assay [2] is given as 50%; in assay [3] it was 18%; in assay [4], 37%; in [5], 79%; in assay [6], 20%; in assay [7], 58%. The Expression is 0% in [8]; 0% in [10]; 73% in [11]; 61% in assay [12]; 19% in assay [13]; 66% in assay [14]. The Expression in [15] was 10%; in assay [16], 79%; in assay [17] it was 0%; in assay [18], 53%; in assay [19], 71%; in [20] it was 34%.
Consider `Nc1ncnc2c1ncn2[C@H]1CC[C@@H](CO)O1`, for which the Expression in [2] amounted to 0%; in assay [3], 0%; in assay [4], 0%; in assay [5] it was 79%; in assay [6], 0%; in [7], 48%. The Expression in assay [8] was found to be 0%; in assay [10], 0%; in assay [11], 48%; in assay [12] it was 1%; in [13], 2%; in assay [14] it was 86%. Besides, the Expression came out at 0% in [15]; 84% in [16]; 0% in [17]; 8% in [18]; 70% in [19]; 0% in assay [20]. Besides, the result in assay [21] was inactive.
With `O=c1[nH]cnc2c1ncn2[C@H]1CC[C@@H](CO)O1` [DIDANOSINE], the Expression in assay [2] was found to be 0%; in assay [3] it was 0%; in assay [4] it was 30%; in assay [5], 76%; in assay [6], 0%; in assay [7], 73%. Further, the Expression was 0% in assay [8]; 0% in [10]; 53% in assay [11]; 9% in [12]; 3% in assay [13]; 74% in assay [14]. Besides, the Expression is reported as 0% in [15]; 83% in [16]; 0% in assay [17]; 48% in assay [18]; 73% in assay [19]; 0% in [20]. For the same compound, the outcome in assay [9] was Active.
